Measurements taken from PubChem BioAssay AID624400 (The Scripps Research Institute Molecular Screening Center, 2012).

The molecules below were run on aryl hydrocarbon receptor (Cavia porcellus) (assay: AHR ligand binders displacing [3H]TCDD, late-stage follow-up, counter-screen for AHR activator project, cell lysate, guinea pig liver cytosol, radiometric, set 2 (AID 624400)). Details: [3H]TCDD binding, hydroxyapatite, at 10 µM, active compounds read high.
Method in brief: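 System: guinea pig hepatic cytosol with AHR; Amount: cytosol diluted to 2 mg protein per mL; Probe or stimulus: [3H]TCDD radioligand at 2 nM final; Replication: triplicate; Measured by: scintillation counting of hydroxyapatite-captured radioligand; Compound dosing: 10 µM single dose, 2% DMSO; Timing: 1 h binding incubation at room temperature; Medium: HEDG buffer, pH 7.5.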
Molecule `Cc1ccc(-c2cc(-c3ccc(Cl)cc3)n[nH]2)c(O)c1` has an inhibition of 61.7%. `Cc1ccc(-c2cc(-c3ccc(F)cc3)n[nH]2)c(O)c1` was tested, and the inhibition was 19.8%. In the case of `Cc1ccc(-c2cc(-c3cccc(F)c3)n[nH]2)c(O)c1`, the inhibition is reported as 34.8%.
